From ChEMBL document CHEMBL4680306, “The 3-D conformational shape of N-naphthyl-cyclopenta[d]pyrimidines affects their potency as microtubule targeting agents and their antitumor activity” (Bioorg Med Chem, 2021)
The source made the active and inactive calls. The rule behind the calls is not given here.

Experiments:
[1] = Induction of microtubule depolymerisation in rat A-10 cell line measured after 18 hrs by indirect immunofluorescence method; settings: a10
In short: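 Rat A-10 cells, chosen because they arrest in interphase without significant mitotic accumulation, were exposed to compounds for 18 h. Cellular microtubules were then visualized by indirect immunofluorescence. EC50 values come from at least three independent experiments.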

MDA-MB-435 = assay: Antiproliferative activity against human MDA-MB-435 cell line assessed as inhibition of cell proliferation measured after 48 hrs by SRB assay; type: functional, cell-based; settings: MDA-MB-435, 48 h
In short: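 MDA-MB-435 melanoma cells were assessed by sulforhodamine B assay. IC50 is the mean ± SD of at least three independent experiments, each run in triplicate.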

U-251 [2] = assay: Cytotoxicity against human U251 cell line assessed as inhibition of cell growth after 48 hrs by SRB assay; type: functional, cell-based; settings: U-251, 48 h
Bos taurus = species on record: Bos taurus; assay: Inhibition of [3H]colchicine binding to bovine tubulin at 5 uM measured after 10 mins by scintillation counting
In short: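 Purified bovine brain tubulin at 1.0 µM was mixed with 5.0 µM [3H]colchicine and inhibitor, plus components that stabilize colchicine binding, in 5% DMSO; tubulin was added last, on ice. Binding ran 10 min at 37 °C and was stopped with ice water. Mixtures were filtered through stacked DEAE-cellulose filters, and bound radiolabel was measured by scintillation counting.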

HeLa = assay: Antiproliferative activity against human HeLa cells assessed as decrease in cell growth measured after 48 hrs by SRB method; type: functional, cell-based
U-251 [3] = assay: Antitumour activity against human U251 cells xenografted in NCr athymic nude nu/nu mouse assessed as decrease in tumour growth at 17.5 mg/kg twice in a week; type: functional, organism-based
A549 = assay: Cytotoxicity against human A549 cells assessed as inhibition of cell growth measured after 48 hrs by SRB assay; type: functional
HOP-62 = assay: Cytotoxicity against human HOP-62 cells assessed as inhibition of cell growth measured after 48 hrs by SRB assay; type: functional
HOP-92 = assay: Cytotoxicity against human HOP-92 cells assessed as inhibition of cell growth measured after 48 hrs by SRB assay; type: functional
NCI-H460 = assay: Cytotoxicity against human NCI-H460 cells assessed as inhibition of cell growth measured after 48 hrs by SRB assay; type: functional
NCI-H522 = assay: Cytotoxicity against human NCI-H522 cells assessed as inhibition of cell growth measured after 48 hrs by SRB assay; type: functional
SF-539 = assay: Cytotoxicity against human SF-539 cells assessed as inhibition of cell growth measured after 48 hrs by SRB assay; type: functional
SNB-19 = assay: Cytotoxicity against human SNB-19 cells assessed as inhibition of cell growth measured after 48 hrs by SRB assay; type: functional
SNB-75 = assay: Cytotoxicity against human SNB-75 cells assessed as inhibition of cell growth measured after 48 hrs by SRB assay; type: functional
U-251 [4] = assay: Cytotoxicity against human U-251 cells assessed as inhibition of cell growth measured after 48 hrs by SRB assay; type: functional
786-0 = assay: Cytotoxicity against human 786-0 cells assessed as inhibition of cell growth measured after 48 hrs by SRB assay; type: functional
A498 = assay: Cytotoxicity against human A498 cells assessed as inhibition of cell growth measured after 48 hrs by SRB assay; type: functional
CAKI-1 = assay: Cytotoxicity against human CAKI-1 cells assessed as inhibition of cell growth measured after 48 hrs by SRB assay; type: functional
RXF 393 = assay: Cytotoxicity against human RXF 393 cells assessed as inhibition of cell growth measured after 48 hrs by SRB assay; type: functional
SN12C = assay: Cytotoxicity against human SN12C cells assessed as inhibition of cell growth measured after 48 hrs by SRB assay; type: functional
TK-10 = assay: Cytotoxicity against human TK-10 cells assessed as inhibition of cell growth measured after 48 hrs by SRB assay; type: functional
COLO 205 = assay: Cytotoxicity against human COLO 205 cells assessed as inhibition of cell growth measured after 48 hrs by SRB assay; type: functional
HCC 2998 = assay: Cytotoxicity against human HCC 2998 cells assessed as inhibition of cell growth measured after 48 hrs by SRB assay; type: functional
HCT-116 = assay: Cytotoxicity against human HCT-116 cells assessed as inhibition of cell growth measured after 48 hrs by SRB assay; type: functional
HT-29 = assay: Cytotoxicity against human HT-29 cells assessed as inhibition of cell growth measured after 48 hrs by SRB assay; type: functional
SW-620 = assay: Cytotoxicity against human SW-620 cells assessed as inhibition of cell growth measured after 48 hrs by SRB assay; type: functional
IGROV-1 = assay: Cytotoxicity against human IGROV-1 cells assessed as inhibition of cell growth measured after 48 hrs by SRB assay; type: functional
OVCAR-3 = assay: Cytotoxicity against human OVCAR-3 cells assessed as inhibition of cell growth measured after 48 hrs by SRB assay; type: functional
SK-OV-3 = assay: Cytotoxicity against human SK-OV-3 cells assessed as inhibition of cell growth measured after 48 hrs by SRB assay; type: functional
LOX IMVI = assay: Cytotoxicity against human LOX IMVI cells assessed as inhibition of cell growth measured after 48 hrs by SRB assay; type: functional
Malme-3M = assay: Cytotoxicity against human Malme-3M cells assessed as inhibition of cell growth measured after 48 hrs by SRB assay; type: functional
M14 = assay: Cytotoxicity against human M14 cells assessed as inhibition of cell growth measured after 48 hrs by SRB assay; type: functional
SK-MEL-2 = assay: Cytotoxicity against human SK-MEL-2 cells assessed as inhibition of cell growth measured after 48 hrs by SRB assay; type: functional
SK-MEL-28 = assay: Cytotoxicity against human SK-MEL-28 cells assessed as inhibition of cell growth measured after 48 hrs by SRB assay; type: functional
UACC-62 = assay: Cytotoxicity against human UACC-62 cells assessed as inhibition of cell growth measured after 48 hrs by SRB assay; type: functional
DU-145 = assay: Cytotoxicity against human DU-145 cells assessed as inhibition of cell growth measured after 48 hrs by SRB assay; type: functional
MCF7 = assay: Cytotoxicity against human MCF7 cells assessed as inhibition of cell growth measured after 48 hrs by SRB assay; type: functional
BT-549 = assay: Cytotoxicity against human BT-549 cells assessed as inhibition of cell growth measured after 48 hrs by SRB assay; type: functional
T47D = assay: Cytotoxicity against human T47D cells assessed as inhibition of cell growth measured after 48 hrs by SRB assay; type: functional
CCRF-CEM = assay: Cytotoxicity against human CCRF-CEM cells assessed as inhibition of cell growth measured after 48 hrs by SRB assay; type: functional
K562 = assay: Cytotoxicity against human K562 cells assessed as inhibition of cell growth measured after 48 hrs by SRB assay; type: functional
RPMI-8226 = assay: Cytotoxicity against human RPMI-8226 cells assessed as inhibition of cell growth measured after 48 hrs by SRB assay; type: functional
SR = assay: Cytotoxicity against human SR cells assessed as inhibition of cell growth measured after 48 hrs by SRB assay; type: functional

COc1cccc2cc(N(C)c3nc(C)nc4c3CCC4)ccc12
EC50 [1]: 0.0045 µM
IC50 (MDA-MB-435): 0.0028 µM
IC50 (U-251 [2]): 0.0176 µM
inhibition (Bos taurus): 98%
IC50 (HeLa): 0.0034 µM
inhibition (U-251 [3]): Active
GI50 (A549): < 0.01 µM
GI50 (HOP-62): < 0.01 µM
GI50 (HOP-92): 0.0285 µM
GI50 (NCI-H460): < 0.01 µM
GI50 (NCI-H522): < 0.01 µM
GI50 (SF-539): < 0.01 µM
GI50 (SNB-19): < 0.01 µM
GI50 (SNB-75): 1.89 µM
GI50 (U-251 [4]): < 0.01 µM
GI50 (786-0): < 0.01 µM
GI50 (A498): < 0.01 µM
GI50 (CAKI-1): < 0.01 µM
GI50 (RXF 393): < 0.01 µM
GI50 (SN12C): < 0.01 µM
GI50 (TK-10): 9.32 µM
GI50 (COLO 205): < 0.01 µM
GI50 (HCC 2998): < 0.01 µM
GI50 (HCT-116): < 0.01 µM
GI50 (HT-29): < 0.01 µM
GI50 (SW-620): < 0.01 µM
GI50 (IGROV-1): < 0.01 µM
GI50 (OVCAR-3): < 0.01 µM
GI50 (SK-OV-3): < 0.01 µM
GI50 (LOX IMVI): < 0.01 µM
GI50 (Malme-3M): 11.5 µM
GI50 (M14): < 0.01 µM
GI50 (SK-MEL-2): < 0.01 µM
GI50 (SK-MEL-28): 5.63 µM
GI50 (UACC-62): 1.49 µM
GI50 (DU-145): < 0.01 µM
GI50 (MCF7): < 0.01 µM
GI50 (BT-549): < 0.01 µM
GI50 (T47D): < 0.01 µM
GI50 (CCRF-CEM): < 0.01 µM
GI50 (K562): < 0.01 µM
GI50 (RPMI-8226): < 0.01 µM
GI50 (SR): < 0.01 µM
